The values that follow come from the RNAGym collection of RNA variant scans (doi:10.1126/science.aae0568).

Fewer inactive variants are shown than the library holds. Where only a bound is given, the exact number is not on record here.

The labels stand for the following.
B1: tRNA (parent)
chain: GUUCCGUUGGCGUAAUGGUAACGCGUCUCCCUCCUAAGGAGAAGACUGCGGGUUCGAGUCCCGUACGGAACG

The variants in the series derive from B1. Nature of the series: yeast fitness relative to wild type (ratio to wild type); higher = fitter; tRNA-Arg(CCU), competitive growth, 37 C, YPD. In short, it runs like this:
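A pool of Saccharomyces cerevisiae strains, each with a tRNA-Arg(CCU) gene variant at the native genomic locus, was competed in YPD at 37°C for 24 hours across six parallel replicates. The variants had been chemically synthesised at a 3% per-site mutation rate over 69 sites, and gene amplicons before and after competition were read by 100-nucleotide paired-end sequencing. Darwinian fitness relative to wild type rested on changes in genotype frequencies. Genotypes required ≥ 100 starting reads, and estimates < 0.5 were set to 0.5.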
Take GAUCCGUUGGCGUAACGGUAACGCGUCUCCCUCCUAAGGAGAACACUGCGGAUUCGAGUCCCGUACGGAACG: the yeast fitness is at most 0.5.

Consider GUCCCGUUGGAGUAAUGGUAACGCGUCUCCAUCCUAAGGAGAAGACUGCGGGUUCGAGUCCCGUACGGAACG, for which the yeast fitness was determined as 0.556.

Turning to GUUCCGUUGGAGUAAUGGUAACGCGUCUCCCUCCGAAGGAGAAGACUGCGGGUUCGAGUCCCGUACAGAACG, the yeast fitness was determined as 0.52.

On to GUUCUGUUGGCGUAAUGGUAACGCGUCUCCCUCCUAAGGAGAAGACCGCGGGUUCGUGUCCCGUACCGAACG, for which the yeast fitness is at most 0.5.

As to GCUCCGUUGGCGUAAUGGUAACGCGUCUCCCACCUAAGGAGAAGACUGCGGGUUCGAGUCACGUGCGGAACG, the yeast fitness was at most 0.5.

Turning to GUUCCGUUGGCGUAAUGGUAAAGCGUCUCCCUCCUAAGGAGAAGACAGCGGGUUCGAGUCCCGUGCGGAACG, the yeast fitness stood at 0.573.

On to GUUCCGUUGGCGUAAUGGUAACGCGUCUCCCUCCUUAGGAGAAGACUGCGGGUUCCAGUCCCGUACGGUACG, for which the yeast fitness was found to be 0.669.

Consider GUUCCGUUGGCCUCAUGGUAACGCGCCUCCCUCCUAAGGUACAGACUGCGGGUUCGAGUCCCGUACGGAACG, for which the yeast fitness is at most 0.5.

Turning to GUUCCGUUCGCGUAAUGGUAACGCGUCUCCCUCCUAAGGAGAAGACUGCGGGUUCGAGUCGCGUACGGAACG, the yeast fitness is 0.61.

For GUUCCGUUGGCGUAAUGGUAACGCGUCUCCCUCUUAAGGAGAAGACUGCGGGUUCGAGUCCCGUAUGGUACG, the yeast fitness is at most 0.5.

As to GUUCCGUUGGCGUAAUGGUAACGCGUCUACCUCCUAAGGAGAAGACUGCGGGUUCGAGUCCCGCACGGCACG, the yeast fitness is at most 0.5.

For GUUCCGUUGGCGUAAUGGUAACGCGUCUCCCUCCUAAGGACAAGACUGCGGGUUCGAGUCCCGUACGGUACG, the yeast fitness amounted to 0.813.

For the variant GUUCCGUUGGCAUAAUGGUAAAGAGUCUCCCUCCUUAGGAGAAGACUGCGGGAUCGAGUCCCGUACGGAACG, the yeast fitness is at most 0.5.

GAUCCGUUGGUGUAAUGGUAACGCGUCUGCCUCCUACGGAGUAGACUGCGGGUUCGGGUCCCGUACAGAACG: the yeast fitness was at most 0.5.

For GUUCCGUUGGCGUAAUCGUACCGCGUCUCCCUCGUAUGGAGUAGACUGCGGGUUCGGGUCCCGUACGGAACG, the yeast fitness was at most 0.5.

As to GUUCCGUUGGCGUAAUGGUAACGCGUCUCCCUCCUACGGAGAAGACGGCGGGUUCGAGUCCGGUACGAAACG, the yeast fitness was 0.549.

Turning to GUUCCGUUGGCGAAAUGGUAACGCGUCUCCCUCCUAAGGUGAAGACUGCGGGUUCGAGUCCCGUACGGAACG, the yeast fitness is 0.99.

For the variant GUUCCGUUGGCGUAAUGGUAACGCGUCCCCCUCCUAAAGCGAAGGCUACGGGUUCGAGACCUGUACGGAACG, the yeast fitness stood at 0.542.

Consider GUUCCGUUGGCGUAAUGGUAACGCGUCUCCCUCCUAUGGAGAAGACUCCGGGUUCGAGCCCCGUACGGAACG, for which the yeast fitness was 0.533.

Consider GUUCCGUUGGGGUUAUAGUAACGCGUCUCCCUCCUGAGGAAAAGACUGCGGGUUCGAGUCCCGUACGGAACG, for which the yeast fitness was found to be 0.582.

With GUUCCGUUGGCGCAAGGGUAACGCGUCUCCCUCCUAAGGAGAAGACUGCGGGUUCGAGUCCCGUGCGGAACG, the yeast fitness was found to be 0.572.

Regarding GUUCCCUUGGCGUAAGGGUAACGCGUCUCCCUCCUAAGGAGAAGACUGCGGGUUCGAGUCCUGUACGGAACG, the yeast fitness was 0.532.

In the case of GUUCCGUUGGCGUAAUGGUAACCCGUCUCCGUCCUAAGGAGAAGACUGCGGGUUCGAGUCCCGUACGGAACG, the yeast fitness turned out to be 0.654.

Regarding GUUCCGUUGGCGUAAUGGUAAUGCGUCUCCCUCCUAAGGAGAAGAUUGCGGGUUCGAGUCCCGUACGGAACG, the yeast fitness is 0.995.

For GUUCCGUUGGCGUAGUGGUAACGUGUCUUGCUCCGAAGGAGAAGACUGCGGGUUCGAGUCCCGUAUGGAACG, the yeast fitness was at most 0.5.

In the case of GUUCCGUUGGCGUAGUGGUAACGCGUCUACCUCCUAAGAAGAAGACUGCGGGUUCGAGUCCCGUACGGAACG, the yeast fitness was found to be 0.572.

GUUCGGUUGGCGUAAAGGUAACGCGUCUCCCUCCUAAGGAGAGGACUGCGGGUUCGAGUCCCGUACGGAACG: the yeast fitness came to 0.573.

GUUCCGUUGGCGUAAUGGUAACGGGUCUCCCUCCUAAGGAGAAGACUGCGGGUUCGAGUGCCGUACGGAGCG: the yeast fitness was at most 0.5.

Consider GUUCCGUUGGCGUUAUGGUCACGCGUUUCCCUCCCAAGGAGAAGACUACGGGUUCGAGUCCCGUACGGAUCG, for which the yeast fitness was at most 0.5.

With GUUCCGUUGGCGUAAUGGCAACGCGUCUCCCUCCUAAGGAGAAGACUGCGGGUUCGGGUCCCGUACGGAUCG, the yeast fitness stood at 0.601.

As to GUUCCGUUGGCGUAAUGGUAACGCGUCUACCUCCUAAGGAGAAGACUGCGGGUUCGUGUGCAGUACGGAACG, the yeast fitness is at most 0.5.

For GUUCCGUUGGCGUAAUGGUCACGUGUCUCCCUCCUAAGGAGAAGACUGCGGGUUCGAGUCCCGUACGGAACG, the yeast fitness is 0.798.

With GUUCCGUUGGCGUAAUGGUCACGCGUCUCCCUCCUAAGGAGAAGACUGCGGGUUCGAGUCCAGUACGGAACG, the yeast fitness turned out to be 0.831.

Consider GUUCCGUUGGCGUAAUGGUAACGCGUCUCCCUCCUAAGGAGACGACUGCGGGUUCGAGUCCCGUACGGAACG, for which the yeast fitness amounted to 0.997.

Turning to GUUCUGUUGGCGUGAUGGUAACGCGUCUCCCUCCUAAGGAGAAGACUGCCGGUUUGGGUCCCGUACGAAACG, the yeast fitness is at most 0.5.

As for GUGCCGUUGGCGUAAUGGUAACGCGUCUCCCUCCUAAGGAGAAGACUGCGGGUUCGAGUCCCGUACGGUACG, the yeast fitness worked out at 0.924.

GUUCCGUUGGCGUAAUGGUCACGUGUCUCCCUCCUAAGGAGAAGACUGCGGGUUGGAGUCCCGUACGGAACG: the yeast fitness was 0.643.

GUUCCGUUGGCGUAAUGGUAACGCGUGUCCCUCCUAAGGAGUAGACUGCGGAUUCGAGUCCCGUACGGAACG: the yeast fitness was at most 0.5.
